STAT1 activator: STAT1 signaling activation. AID 932. activation (% of control), % at 5.5 µM. NIH 3T3 STAT1-luciferase reporter, IFN-gamma, luminescence; 100% = IFN-gamma alone, no compound. 2.6% of 200,000 active;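 active means activation above the screen-wide mean activation plus 3 SD, cut at about 130% in these data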;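 further: raw ratio to IFN-gamma control signal so 100% means no change and 0% no light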
NF-kB expr up: NF-kB expression increase, human neuronal cells; NF-kB reporter expression; active compounds read high; fold change at 12.5 µM; 1.6% of 190,000 active; AID 1239; in the data active means fold change above about 3.3
STAT3 inh: inhibitors of IL-6 induced STAT3 signaling. AID 862. U3A cells, IL-6 STAT3-luciferase reporter, luminescence; host cell line lacks STAT1. 0.89% of 190,000 active. inhibition, % at 5.5 µM;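 active means inhibition above the mean inhibition across all screened compounds plus 3 SD, cut at about 44% in these data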;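 further: 0% = DMSO only wells and 100% = 100 µM nifuroxazide control wells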
STAT3 activator: increases IL-6 driven STAT3 reporter signal; U3A cells, IL-6 STAT3-luciferase reporter, luminescence; 100% = signal with IL-6 EC80 alone; activation (% of control), % at 5.6 µM; 0.91% of 190,000 active;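 active means activation above the screen-wide mean of compound activation plus 3 SD, cut at about 130% in these data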;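 further: 0% = background luminescence of wells with medium and substrate only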
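Assay system – human STAT1-deficient U3A cells with stable STAT3-luciferase reporter · Also added – IL-6 (33 ng/mL) · Schedule – compound 1 h, then IL-6 6 h at 37 °C · Technique – reporter luminescence signal · Evaluation – % activation versus median of IL-6-stimulated wells · Benchmarks – IL-6-only wells as 100% reference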
APP 5'UTR act: activates APP 5'UTR luciferase reporter | SH-SY5Y APP 5'UTR luciferase reporter, luminescence; zero percent = DMSO vehicle wells | activation, % at 2 µM | 1% of 190,000 active;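 active means activation above a set limit, based on mean plus 3 SD of controls, cut at about 140% in these data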
STAT1 blocker: STAT1 signaling inhibition. NIH 3T3 STAT1-luciferase reporter, IFN-gamma, luminescence. inhibition, % at 5.5 µM. 0.35% of 200,000 active;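 active means inhibition above a set limit, the mean inhibition across all tested compounds plus 3 SD, cut at about 34% in these data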;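 further: 0% = IFN-gamma with DMSO and 100% = IFN-gamma with 300 µM nifuroxazide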
* marks the source's active call; other numbers are inactive results; x = not tested or not shown. Sampled rows, rich in hits. Any-hit rate of the full collection: about 4.9%.

SMILES	STAT1 activator	NF-kB expr up	STAT3 inh	STAT3 activator	APP 5'UTR act	STAT1 blocker
O=C(c1ccc(-c2cccc(C(F)(F)F)c2)o1)N1CCOCC1	117	2.1	8	95	13	-25
CCOC(=O)C1=C(O)C(=O)N(Cc2cccnc2)C1c1ccc(OC)cc1 (configuration not stated)	108	1.1	0	104	7	-10
CCc1ccc(C(=O)NC2CCCCC2)s1	141*	4.7*	12	94	124	-42
COc1ccc(N/C=C\C(=O)c2ccc3c(c2)OCO3)cc1	112	8.4*	30	73	75	-13
COc1ccc(N(Cc2cc(=O)[nH]c3ccccc23)C(=O)c2ccco2)cc1	87	1.2	-20	118	12	14
COc1ccc(/C=N/Nc2nc3ccccc3o2)cc1O	118	8.6*	21	82	137*	-20
O=C(NC(=S)Nc1ccc(Br)cn1)c1cccs1	204*	4*	-84	168*	195*	-112
Cc1cc(/C=C2/SC(=S)N(c3ccc([N+](=O)[O-])cc3)C2=O)c(C)n1-c1cccnc1	96	0.43	2	102	-13	4
Cc1ccc(C2=NN=C(NC(=O)C(F)(F)F)SC2)cc1	104	4.3*	29	78	48	-6
COc1ccc2c(c1)sc1nc(-c3ccccc3)cn12	34	0.63	106*	15	-87	71*
Cc1ccc(S/C=C\C(=O)c2ccccc2)cc1	96	10*	-7	111	144*	5
Cc1ccc(-c2nnc(N3CCN(C(=O)c4ccco4)CC3)c3ccccc23)cc1	109	0.52	4	102	-9	-11
CCn1c(C)nc2cc(C(=O)N/N=C(\C)c3ccc(OC)cc3O)ccc21	88	1.2	19	85	-42	13
CCOC(=O)Nc1cc(C)ccc1OC	94	1.3	6	98	17	6
COCCN(C(=O)CSc1nc2ccccc2c(=O)n1CC(C)C)c1c(N)n(Cc2ccccc2)c(=O)[nH]c1=O	94	0.95	2	106	-9	5
CCCCCCCc1c(O)nc(SCCN2CCOCC2)[nH]c1=O	99	1.1	10	97	13	-1
COc1ccc(-c2cc(=O)c3ccccc3[nH]2)cc1	103	1.5	2	96	12	-3
CS(=O)(=O)N(CC(=O)Nc1cccc([N+](=O)[O-])c1)c1cccc(F)c1	103	x	5	101	-1	-3
c1ccc(-c2ccc(-c3csnn3)cc2)cc1	132*	2.1	-4	112	8	-36
CC(C)(C)NC(=O)CSc1nc(-c2ccc(F)cc2)cs1	141*	4.7*	11	93	77	-47
Cc1ccccc1C(=O)NNC(=O)CSc1nnc(-c2ccncc2)n1-c1ccccc1	99	0.94	3	100	11	1
CCOC(=O)C(C(C)=O)c1c(Br)c(O)c(O)c2c(C(=O)c3ccc(C)cc3)coc12 (configuration not stated)	94	4.5*	-4	105	5	6
Oc1c(CN2CCCCC2)cc(COCc2ccccc2)c2cccnc12	100	3.8*	1	103	-85	0
Cc1cccc(OCc2nnc(SCC(=O)O)n2Cc2ccccc2)c1	101	1	4	101	12	-2
Nc1nc(CSCCO)nc(Nc2ccccc2)n1	105	1.2	3	101	3	-6
SMILES	STAT1 activator	NF-kB expr up	STAT3 inh	STAT3 activator	APP 5'UTR act	STAT1 blocker
N/C(=N\OC(=O)c1ccc(Br)o1)c1cccnc1	131*	1.7	15	90	36	-35
S=c1[nH]nc(-c2cc3c(s2)-c2ccccc2CC3)o1	118	1.6	-34	133	24	-19
O=C(NNC(=S)NC1CCCCC1)c1ccc2c(c1)OCO2	107	1.9	30	77	75	-8
Cc1ccc(C(=O)OCC(=O)N2CCc3ccccc32)cc1	129*	2.3	14	91	9	-32
CCOC(=O)N1CCN(C(=O)c2ccc3c(=O)n(-c4ccc(OC)cc4)c(=S)[nH]c3c2)CC1	91	1	8	99	15	10
CCOC(=O)c1cnn(-c2ncnc3c2cnn3Cc2ccccc2)c1N	98	x	18	87	-11	3
CCCOc1ccc(C(=O)NCC(c2ccco2)N(C)C)cc1 (configuration not stated)	102	1.1	-5	106	-3	-2
c1ccc2c3c([nH]c2c1)C1(CCCCC1)NCC3	98	1	-12	111	13	1
COc1cccc(NC(=O)Cn2c(=O)n(-c3ccccc3)c(=O)c3sccc32)c1	90	1.1	21	89	8	9
CCS(=O)(=O)Nc1ccc(C2=NN(C(=O)c3ccco3)C(c3ccc(C)cc3)C2)cc1 (configuration not stated)	93	0.39	32	82	-9	8
CCOC(=O)CSc1nc(C(C)(C)C)nc2ccccc12	84	1.1	0	105	19	17
CCn1c(C)nc2cc(-c3nc4n(n3)Cc3ccccc3-4)ccc21	10	0.19	115*	7	-85	96*
Cc1nc(Oc2ccc(S(=O)(=O)N3CCOCC3)cc2Cl)c2c3c(sc2n1)CCCC3	107	1.2	-4	104	6	-8
CC1(C)CC(=O)C=C(C(=O)N2CCCC(C(=O)c3cccc(Cl)c3)C2)O1 (configuration not stated)	90	1	4	100	1	9
COc1ccc(S(=O)(=O)NNC(=O)c2cc3ccccc3o2)cc1	100	0.82	11	93	-11	0
Cc1ccc(-c2noc(-c3ccoc3C)n2)cc1	154*	2.5	-43	138*	92	-59
O=C(Nc1ccc2c(c1)OCCO2)c1ccc(Br)o1	125	4.9*	29	77	136*	-28
O=C1/C(=C\c2ccccc2)CCc2c1[nH]c1ccccc21	141*	4.7*	5	104	162*	-46
Cc1cc2nc(-c3cccnc3SCC(=O)NCc3ccco3)[nH]c2cc1C	99	5.3*	24	84	119	1
Cc1ccc(N2CS(=O)(=O)/C(=C/N(C)C)C2=O)cc1	150*	1.9	-1	105	99	-55
COc1ccc(C2=Nn3c(nnc3-c3ccco3)SC2)cc1	105	4.8*	19	87	-11	-6
NC(=O)C1CCN(c2ncnc3c(-c4ccccc4)nsc23)CC1	139*	2.6	-9	111	21	-42
CCC(=O)Nc1ccc(C(=O)OCc2ccccc2Cl)cc1	137*	1.6	-10	107	45	-40
Nn1c(-c2cccs2)nc2sc3c(c2c1=O)CCCC3	142*	3.9*	-28	128	156*	-45
O=C(CN1C(=O)CCC1=O)Nc1ccc(Cc2ccc(NC(=O)CN3C(=O)CCC3=O)cc2)cc1	102	0.9	5	97	25	-2

Screening data from PubChem BioAssay.
